Measured values of several laboratories.
Lines come from different studies, so protocols differ.
Target: Dual specificity mitogen-activated protein kinase kinase 2 (MAP2K2, Homo sapiens, UniProt P36507)

SMILES	test	setting	quantity	value
Cn1cncc1[C@@](O)(COc1ccc(C#N)cc1-c1ccc(OC(F)(F)F)cc1)c1ccc(C#N)cc1	cell-free assay, competition with immobilised ligand	1 µM	remaining binding	74%
COc1cc(Nc2ncc(F)c(Nc3ccc4c(n3)NC(=O)C(C)(C)O4)n2)cc(OC)c1OC	binding, competition with immobilised ligand	10 µM	inhibition	87%
O=c1[nH]c2ccccc2n1C1CCN(Cc2ccc(-c3[nH]c4cc5ncnc5cc4nc3-c3ccccc3)cc2)CC1	cell-free assay	0.5 µM	remaining signal	86.6%
COc1ncccc1-c1cnn2ccc(N3CCN(C(=O)OC(C)C)CC3)nc12	binding, competition with immobilised ligand	1 µM	remaining binding	91%
Cn1cc(-c2cccc(N3CCc4c(sc5c4CC(C)(C)C5)C3=O)c2CO)cc(Nc2ccncn2)c1=O	enzyme activity, inhibitor	1 µM	inhibition	5%
CC(C)(C)c1cc(C=C(C#N)C#N)cc(Br)c1O	enzyme activity, inhibitor	0.5 µM	remaining activity	85.8%
Cc1nn(C)cc1-c1nc2c(N3CCN(Cc4ccc(Cl)cc4)CC3)c(Cl)cnc2[nH]1	binding, competition with immobilised ligand	1 µM	remaining binding	100%
Cn1cc(-c2cc(F)cc(N3CCn4c(cc5c4CCCC5)C3=O)c2CO)cc(Nc2ccc(N3CCN(C4COC4)CC3)cn2)c1=O	enzyme activity, inhibitor	0.1 µM	inhibition	11%
N#CC1(c2ccccn2)CCN(Cc2cc(C(=O)O)c(=O)n3ccccc23)CC1	cell-free assay, competition with immobilised ligand	1 µM	remaining binding	100%
Nc1ncc(-c2nc(N3CCOCC3)nc(N3CCOCC3)n2)c(C(F)F)n1	binding, competition with immobilised ligand	10 µM	remaining binding	77%
